procasp7 counter – procaspase-7 activators, primary screen, counter-screen for procaspase-3 activator project, biochemical, absorbance, HTS, human; Caspase-7 (Homo sapiens), P55210; recombinant procaspase-7, Ac-DEVD-pNA absorbance 405 nm; D23A/D198A/D206A triple mutant, cannot self-cleave; scale: DMSO 0, 5 µM enzyme 100; activation, % at 8.5 µM; 330,000 compounds, 0.093% hits;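 active = percent activation above the screen-wide mean plus 3 SD, cut at about 25% in these data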
Target sequence (P55210 whole entry D23A/D198A/D206A): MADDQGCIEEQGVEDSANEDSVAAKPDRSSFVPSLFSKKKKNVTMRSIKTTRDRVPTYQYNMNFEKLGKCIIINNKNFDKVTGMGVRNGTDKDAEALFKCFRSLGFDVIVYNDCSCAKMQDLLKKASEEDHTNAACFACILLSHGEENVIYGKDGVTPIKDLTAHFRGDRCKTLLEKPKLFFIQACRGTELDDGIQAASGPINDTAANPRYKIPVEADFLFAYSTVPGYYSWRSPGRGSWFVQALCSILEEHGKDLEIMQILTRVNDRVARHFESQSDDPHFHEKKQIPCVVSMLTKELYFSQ
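Test system: Procaspase-7 triple mutant (PC-7 D3A). Also added: Ac-DEVD-pNA substrate, 400 µM as added. Schedule: 1 h enzyme–compound preincubation and 2 h substrate reaction, both 25 °C. Signal: p-Nitroaniline absorbance at 405 nm, read at 0 and 120 min. Control set: low DMSO alone, high DMSO plus 5 µM PC-7.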
PolyA inhibitor – polyadenylation inhibitors in yeast reporter cells, primary screen, luminescence, S. cerevisiae; S. cerevisiae SKY197-pL101 polyadenylation reporter, beta-gal luminescence; efflux-impaired pdr1/pdr3 knockout yeast; score 100 = 6 SD above DMSO; activity score, % at 12 µM; 300,000 compounds, 0.02% hits; AID 1875, 2009;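 active = lowest replicate activity score at least 50, where 100 means six control SD above control mean; inconclusive = lowest score under 50 but half or more replicates reach 50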;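 also: yeast exposed to compound for 9 h at 30 °C; higher score means more reporter readthrough which indicates perturbed polyadenylation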
proCasp3 act – activators of human procaspase-3 D3A mutant, primary screen, biochemical, absorbance, PC-3 D3A mutant, single concentration. activation, % at 8.5 µM. recombinant procaspase-3 D3A, Ac-DEVD-pNA absorbance 405 nm. 330,000 compounds, 0.11% hits. Caspase-3 (Homo sapiens), P42574;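 active = activation above the mean of all tested compounds plus 3 SD, cut at about 21% in these data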
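Assay system – Procaspase-3 D3A mutant · Benchmarks – DMSO low control, extra-enzyme high control · Technique – 405 nm absorbance of p-nitroaniline, reads at 0 and 120 min · Doses – 8.5 µM nominal · Measure – % activation between DMSO and enzyme-spiked controls · Also added – Ac-DEVD-pNA chromogenic peptide substrate · Schedule – 1 h compound preincubation, 2 h substrate hydrolysis at 25 °C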
Bfl-1 A1 inh – caspase 3/7 activation in MEF A1-2A-BIM cells, primary screen, A1 inhibitor project, cell-based, luminescence, HTS; 330,000 compounds, 0.066% hits; caspase activation, % (test concentration not listed); Caspase-Glo 3/7 luminescence, 3 h; percent of clofoctol response, vehicle zero;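 active = over half of replicate activation scores above 10%, or exactly half above 10 with the replicate mean above 10; inconclusive = replicate mean below 10 yet half the replicates above 10; inactive = over half of replicates below 10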
Rce1 inhib – yeast Rce1p protease inhibitors, primary screen, biochemical, fluorescence, cell-free homogeneous; yeast membranes, quenched prenylated peptide cleavage fluorescence; CAAX prenyl protease 2 (Saccharomyces cerevisiae (strain ATCC 204508 / S288c)), Q03530; calls only; 290,000 compounds, 0.27% hits; AID 2563, 2010;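 active = fall in fluorescence gain of 50% or more versus controls, with final raw signal at or below 3038400; inconclusive = same 50% fall but final raw signal above 3038400; inactive = fall in fluorescence gain under 50%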
Hits are given with their value; . = inactive; ? = inconclusive; / = no result shown; + = active, no number. This is a sample that favours compounds with a hit; in the whole collection about 0.48% have one here.

SMILES	procasp7 counter	PolyA inhibitor	proCasp3 act	Bfl-1 A1 inh	Rce1 inhib
Cc1nc2ccc(NC(=O)Cc3ccc(Br)cc3)cc2s1	.	.	.	.	.
O=C(CCSc1ccc(Cl)cc1)NC12CC3CC(CC(C3)C1)C2	.	.	.	.	+
CC(C)(C)C1=CC=C(C(C)(C)C)C(=O)C1=O	.	.	.	6.4	.
O=C(CC1CC2CCC1C2)N1CCN(S(=O)(=O)c2ccccc2[N+](=O)[O-])CC1 (centres undefined)	.	/	.	.	/
CC(=O)c1c(COC(=O)c2ccc(Cl)cc2)nc2ccccc2[n+]1[O-]	.	90	.	.	.
Cc1ccc(N2N=C(c3ccc(F)cc3)CC2c2ccco2)cc1 (centres undefined)	.	.	.	.	.
Cc1cc(C)n2cc(CSCC(=O)O)nc2n1	.	.	.	.	+
Cc1nc(-c2ccccc2)sc1-c1n[nH]c(=S)n1C	.	.	.	.	.
Cc1cc(N2CCN(C(c3ccccc3)c3ccccc3)CC2)n2ncnc2n1	.	.	.	.	+
Cc1cc(C(=O)COC(=O)/C=C/c2ccco2)c(C)n1C	.	/	.	.	/
O=[N+]([O-])c1cc(S(=O)(=O)N2CCCC2)ccc1N/N=C1/CCCc2ccccc21	.	.	.	.	.
Clc1cccc(CN2CCc3c([nH]c4ccccc34)C2)c1	.	.	.	.	/
COc1ccc2oc(-c3ccccc3)c(C(=O)N3CCOCC3)c2c1	.	.	.	.	+
COc1ccccc1CNC(=O)CN(C)CC(=O)Nc1ccc(F)c(F)c1F	.	/	.	.	/
Cc1ccc(C(=O)N/C(=C/c2ccco2)C(=O)Nc2cccc(C(=O)O)c2)cc1	.	.	.	.	+
COc1cc(-c2ccc3oc(-c4cccc(C)c4)c(C#CC4(O)CCCCC4)c3c2)cc(OC)c1OC	.	/	.	.	/
COc1ccc(-c2cc3nc(C)c(CCC(=O)N4CCN(c5ccccn5)CC4)c(C)n3n2)c(OC)c1	.	.	.	.	+
O=S(=O)(c1ccccc1)c1nc(-c2ccco2)oc1N1CCCCC1	.	.	.	.	+
O=C(NCc1cccc(C(F)(F)F)c1)c1cc(Cl)ccc1Cl	.	.	.	.	.
COc1ccc(CC(=O)OCC(=O)Nc2ccc(Br)cc2)cc1	.	.	.	.	+
Cc1nc2ncnn2c(N2CCN(C(c3ccccc3)c3ccccc3)CC2)c1C	.	.	.	.	.
COc1cccc(C(=O)Nc2nnc(SCC(=O)NC3CCCC3)s2)c1	.	.	.	.	+
Cc1cc(C)nc(NNC2=CC(=[N+]3CCCC3)CCC2)n1	.	.	.	.	.
Cc1ccc(C)c(S(=O)(=O)N2CCCCC2CCNC(=O)C(=O)NCc2ccccc2)c1 (centres undefined)	.	.	.	.	.
CCCCCCCCCCOC(=O)Cn1c(COc2ccccc2)[n+](C)c2ccccc21	.	.	.	.	.
SMILES	procasp7 counter	PolyA inhibitor	proCasp3 act	Bfl-1 A1 inh	Rce1 inhib
Nc1ccc2c(C(F)(F)F)cc(C(F)(F)F)nc2n1	.	.	.	.	+
CCOc1ccc2nc(NCCNC(=O)Nc3cccc(C)c3)c(C#N)cc2c1	.	.	.	7.5	.
Cc1cccc(NC(=O)C2(c3ccc([N+](=O)[O-])cc3)CCCC2)c1	.	.	.	.	+
CCc1ccc2nc(N(CCCN(C)C)C(=O)c3ccc(S(=O)(=O)N4CCc5ccccc5C4)cc3)sc2c1	.	.	.	24	.
Cc1cccc(-c2oc3ccccc3c2C#CCCCCO)c1	.	.	.	.	+
CCOP(=O)(c1ccccc1)c1nc(-c2ccccc2Cl)oc1N1CCCCC1 (centres undefined)	.	.	.	.	+
CCc1cc(=O)oc2c3c(cc(OCC(=O)NCc4ccccn4)c12)OC(C)(C)CC3	.	.	.	.	.
